Laboratory results published in ChEMBL document CHEMBL4390679 (J Med Chem, 2019).
Calls of active or inactive are those of the source. The rule behind the calls is not given here. Starred links: 1 amine or outer side, 2 acyl side, 3 side chain; linkers in the order of their positions; H or OH if unused. Positions of bridges follow the written chain, without caps; N, C: chain ends. Non-standard residues stand in square brackets, D forms with d. Residues, ends and D or L forms follow the SMILES beside them. Abu(4-yl) = O=C([C@H](CC[*:3])N[*:1])[*:2]; N(4-F-Bzl)Gly = O=C(O)CNCc1ccc(F)cc1; X1 = O=C(CN(CCCO)[*:1])[*:2]

How the values were obtained:
[1] = target: Vasopressin V1a receptor (Homo sapiens, UniProt P37288); test: Agonist activity at recombinant human V1a receptor expressed in HEK293 cells assessed as increase in intracellular calcium level measured at 3 secs interval for 5 mins by fura-2/AM dye based micro spectrofluorometric method; format: cell-based
[2] = target: T1, Oxytocin receptor (Homo sapiens, UniProt P30559); test: Agonist activity at recombinant human OTR expressed in HEK293 cells assessed as increase in intracellular calcium level measured at 3 secs interval for 5 mins by fura-2/AM dye based micro spectrofluorometric method; format: functional, cell-based
T1 sequence (P30559 whole entry): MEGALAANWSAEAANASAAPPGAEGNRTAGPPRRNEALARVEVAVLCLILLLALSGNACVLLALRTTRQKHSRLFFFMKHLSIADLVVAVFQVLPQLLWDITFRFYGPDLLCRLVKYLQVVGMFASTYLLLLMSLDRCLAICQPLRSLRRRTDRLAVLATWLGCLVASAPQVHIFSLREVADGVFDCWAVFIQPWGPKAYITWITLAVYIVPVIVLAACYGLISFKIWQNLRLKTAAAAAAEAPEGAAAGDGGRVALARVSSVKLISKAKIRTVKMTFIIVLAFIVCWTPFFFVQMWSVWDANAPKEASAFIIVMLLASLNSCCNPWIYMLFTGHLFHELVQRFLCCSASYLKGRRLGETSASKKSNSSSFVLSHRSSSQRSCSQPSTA

[3] = target: T2, Vasopressin V1b receptor (Homo sapiens, UniProt P47901); test: Agonist activity at recombinant human V1b receptor expressed in HEK293 cells assessed as increase in intracellular calcium level measured at 3 secs interval for 5 mins by fura-2/AM dye based micro spectrofluorometric method; format: cell-based
T2 sequence (P47901 whole entry): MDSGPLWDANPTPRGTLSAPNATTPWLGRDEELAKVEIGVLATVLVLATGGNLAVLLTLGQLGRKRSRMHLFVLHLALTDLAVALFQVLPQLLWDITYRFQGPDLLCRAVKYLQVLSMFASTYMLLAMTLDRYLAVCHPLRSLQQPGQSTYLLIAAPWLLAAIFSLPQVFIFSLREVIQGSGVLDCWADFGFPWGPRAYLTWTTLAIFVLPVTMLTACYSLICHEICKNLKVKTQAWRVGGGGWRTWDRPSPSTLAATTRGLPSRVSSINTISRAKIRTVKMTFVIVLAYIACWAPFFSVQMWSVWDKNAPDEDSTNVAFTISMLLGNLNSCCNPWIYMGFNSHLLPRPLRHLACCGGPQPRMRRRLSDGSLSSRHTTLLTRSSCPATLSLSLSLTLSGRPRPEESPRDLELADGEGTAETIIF

[4] = organism: Homo sapiens; test: Selectivity ratio of EC50 for recombinant human V1b receptor expressed in HEK293 cells to EC50 for recombinant human OTR expressed in HEK293 cells; format: cell-based
In short: (§1)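 Agonist response measured in HEK-293 cells stably expressing human OTR, V1aR or V1bR, loaded with 1 µM fura-2/AM for 30 min at 37 °C, washed in HEPES-buffered saline pH 7.4. F340/F380 ratio read every 3 s for 5 min at 37 °C, normalized to baseline and to maximal OT (OTR) or AVP (V1aR, V1bR) response; EC50 taken from these curves. n = 3, 20 cells per dish.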

[5] = target: T1, Oxytocin receptor; test: Displacement of [3H]OT from recombinant human OTR expressed in HEK293 cell membranes measured after 1 hr
[6] = organism: Homo sapiens; test: Selectivity ratio of EC50 for recombinant human V1a receptor expressed in HEK293 cells to EC50 for recombinant human OTR expressed in HEK293 cells; format: cell-based; in short: as §1
[7] = system: Mus musculus; test: Cognition enhancing effect in CD38KOCC Slc:ICR mouse model of autism spectrum disorder assessed as sucrose consumption over water at 100 ng/ml, ip administered as single dose measured after 24 hrs relative to control (reference value: 0.46 +/- 0.04); format: functional
[8] = system: Mus musculus; test: Cognition enhancing effect in CD38 knock out Slc:ICR mouse sire model of autism spectrum disorder assessed as latency time to retrieve pups by sires at 100 ng/ml, ip administered as single dose measured after 30 mins by parental retrieval test (reference value: 600 sec); format: functional
[9] = system: Mus musculus; test: Antidepressant-like activity in CD38KOCC Slc:ICR mouse model of autism spectrum disorder assessed as immobility time at 100 ng/ml, ip administered as single dose for 30 mins prior to testing measured for last 4 mins of 6 mins test by tail suspension test (reference value: 74.2 +/- 2.9 sec); format: functional
[10] = system: Mus musculus; test: Cognition enhancing effect in CD38KOCC Slc:ICR mouse model of autism spectrum disorder assessed as sucrose consumption over water at 100 ng/ml, ip administered as single dose measured after 60 mins relative to control (reference value: 0.46 +/- 0.04); format: functional
[11] = Plasma concentration in Slc:ICR mouse at 100 ng/g, iv measured immediately by LC-MS/MS analysis; format: ADME, organism-based; conditions: in vivo
In short: (§2)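 Male ICR mice (30 g) were given 100 ng/g i.v. via the tail vein. Blood was taken by cardiac puncture immediately and at 5, 15 and 30 min; CSF was taken at 30 min or 12 h. Plasma was deproteinized with acetonitrile/methanol 1:1 containing [13C6,15N]OT internal standard and analysed by LC-MS/MS (C8 column, SRM).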

[12] = system: Mus musculus; test: Antidepressant-like activity in CD38KOCC Slc:ICR mouse model of autism spectrum disorder assessed as immobility time at 100 ng/ml, ip administered as single dose for 24 hrs prior to testing measured for last 4 mins of 6 mins test by tail suspension test (reference value: 56.5 +/- 18.8 sec)
[13] = target: T3, Oxytocin receptor (Homo sapiens) (UniProt P30559); test: Displacement of [3H]OT from recombinant human OTR expressed in HEK293 cell membranes assessed as dissociation rate constant for [3H]OT binding
T3 sequence (whole entry): T1 sequence (P30559 whole entry)
In short: (§3)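 Membranes from HEK-293 cells stably expressing human OTR (5 µg/well) in 50 mM Tris, 10 mM MgCl2, 0.1% BSA, pH 7.4. [3H]OT added at 200 pM, 500 pM and 1 nM; bound and free separated by rapid filtration at multiple time points to build association curves. Kon and Koff fitted; t1/2 from Koff = ln2/t1/2. Two experiments, each in duplicate.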

[14] = system: Mus musculus; test: Cognition enhancing effect in CD38 knock out Slc:ICR mouse sire model of autism spectrum disorder assessed as latency time to retrieve pups by sires at 100 ng/ml, ip administered as single dose measured after 12 hrs by parental retrieval test (reference value: 233 +/- 68 sec); format: functional
[15] = Drug level in Slc:ICR mouse cerebrospinal fluid at 100 ng/g, iv measured after 12 hrs by LC-MS/MS analysis; format: ADME, organism-based; in short: as §2
[16] = system: Mus musculus; test: Cognition enhancing effect in CD38 knock out Slc:ICR mouse sire model of autism spectrum disorder assessed as latency time to retrieve pups by sires at 100 ng/ml, ip administered as single dose measured after 5 hrs by parental retrieval test (reference value: 233 +/- 68 sec); format: functional
[17] = Stability in mouse plasma assessed as parent compound remaining at 50 ng/ml measured after 2 hrs by LC-MS/MS analysis; format: ADME, cell-free; conditions: read-out: Stability
In short: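 Pooled mouse plasma spiked to a final 50 ng/mL was incubated at 37 °C for 1–120 min, quenched with acetonitrile/methanol 1:1 plus internal standard, and analysed by LC-MS/MS. Percent of the initial concentration was calculated; 85–115% was taken as acceptable.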

[18] = Half life in Slc:ICR mouse plasma during fast phase at 100 ng/g, iv measured for 15 mins by LC-MS/MS analysis; format: ADME, organism-based; in short: as §2
[19] = Drug level in Slc:ICR mouse cerebrospinal fluid at 100 ng/g, iv measured after 30 mins by LC-MS/MS analysis; format: ADME, organism-based; in short: as §2
[20] = Half life in Slc:ICR mouse plasma during slow phase at 100 ng/g, iv measured for 15 to 60 mins by LC-MS/MS analysis; format: ADME, organism-based; in short: as §2
[21] = target: T3, Oxytocin receptor (Homo sapiens); test: Displacement of [3H]OT from recombinant human OTR expressed in HEK293 cell membranes assessed as dissociation half life for [3H]OT binding; in short: as §3
[22] = target: T3, Oxytocin receptor (Homo sapiens); test: Displacement of [3H]OT from recombinant human OTR expressed in HEK293 cell membranes assessed as association rate constant for [3H]OT binding; in short: as §3
[23] = system: Mus musculus; test: Cognition enhancing effect in CD38 knock out Slc:ICR mouse sire model of autism spectrum disorder assessed as latency time to retrieve pups by sires at 100 ng/ml, ip administered as single dose measured after 24 hrs by parental retrieval test (reference value: 233 +/- 68 sec); format: functional
[24] = system: Mus musculus; test: Antidepressant-like activity in CD38KOCC Slc:ICR mouse model of autism spectrum disorder assessed as decrease in immobility time at 100 ng/ml, ip administered as single dose for 24 hrs prior to testing measured for last 4 mins of 6 mins test by tail suspension test
[25] = system: Mus musculus; test: Cognition enhancing effect in CD38KOCC Slc:ICR mouse model of autism spectrum disorder assessed as increase in sucrose consumption over water at 100 ng/ml, ip administered as single dose measured after 24 hrs; format: functional, organism-based
[26] = system: Mus musculus; test: Cognition enhancing effect in CD38 knock out Slc:ICR mouse sire model of autism spectrum disorder assessed as decrease in latency time to retrieve pups by sires at 0.3 mL, ip administered as single dose measured after 6 hrs by parental retrieval test; format: functional, organism-based
[27] = system: Mus musculus; test: Cognition enhancing effect in CD38 knock out Slc:ICR mouse sire model of autism spectrum disorder assessed as latency time to retrieve pups by sires at 0.3 mL, ip administered as single dose measured after 30 mins by parental retrieval test (reference value: 600 sec); format: functional
[28] = Slc:ICR, cerebrospinal fluid, 100 ng/g, read-out: Drug uptake

Chain of Vasopressin V1a receptor (P37288 whole entry): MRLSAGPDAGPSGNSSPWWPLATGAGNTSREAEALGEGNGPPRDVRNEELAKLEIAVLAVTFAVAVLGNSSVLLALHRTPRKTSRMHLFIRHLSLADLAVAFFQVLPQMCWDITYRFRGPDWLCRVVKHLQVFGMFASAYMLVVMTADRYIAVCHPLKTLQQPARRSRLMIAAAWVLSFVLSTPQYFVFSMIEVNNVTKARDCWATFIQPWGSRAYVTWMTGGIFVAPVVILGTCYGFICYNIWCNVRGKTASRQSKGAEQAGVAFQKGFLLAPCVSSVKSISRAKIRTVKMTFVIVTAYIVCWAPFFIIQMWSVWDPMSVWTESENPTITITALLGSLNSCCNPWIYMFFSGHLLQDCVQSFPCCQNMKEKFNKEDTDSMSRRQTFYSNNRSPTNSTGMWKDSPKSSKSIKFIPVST

SMILES	EC50 [1]	EC50 [2]	EC50 [3]	Ki [5]	Cp [11]	K [13]	remaining at 2 h, 50 ng/ml [17]	half-life [18]	half-life [20]	T1/2 [21]	K [22]	Ratio EC50 [4]	Ratio EC50 [6]	Time [8]	Time [9]	Ratio [10]	Time [14]	Time [16]	Time [23]	Activity [24]	other results
CC[C@H](C)[C@@H]1NC(=O)[C@H](Cc2ccc(O)cc2)NC(=O)[C@@H](N)CCSC[C@@H](C(=O)N(CC(=O)N[C@@H](CC(C)C)C(=O)NCC(N)=O)Cc2ccc(F)cc2)NC(=O)[C@H](CC(N)=O)NC(=O)[C@H](CCC(N)=O)NC1=O (H-[Abu(4-yl)]YIQNC[N(4-F-Bzl)Gly]LG-NH2; thioether 1-6)	4 nM	0.089 nM	0.8 nM	0.9 nM								9	45								
CC[C@H](C)[C@@H]1NC(=O)[C@H](Cc2ccc(O)cc2)NC(=O)[C@@H](N)CSSC[C@@H](C(=O)N(CCCO)CC(=O)N[C@@H](CC(C)C)C(=O)NCC(N)=O)NC(=O)[C@H](CC(N)=O)NC(=O)[C@H](CCC(N)=O)NC1=O (H-CYIQNC[X1]LG-NH2; disulfide 1-6)	> 10 nM	0.031 nM	> 10 nM	1.4 nM	108 ng/mL	0.0175 min⁻¹	85 to 115%	3.1 min	4.23 min	36.6 min	7.47 ×10⁶ /M/min	> 322	> 323	346 s	151.83 s	0.72	386 s	293 s	100 s		Ratio [7]: 0.67; Time [12]: 157.3 s; Drug uptake ([15]; in vivo, 12 h, BLD = below limit of detection): Bld; Drug uptake ([19]; in vivo, 0.5 h, BLD = below limit of detection): Bld
CC[C@H](C)[C@@H]1NC(=O)[C@H](Cc2ccc(O)cc2)NC(=O)[C@@H](N)CCSC[C@@H](C(=O)N(CCCO)CC(=O)N[C@@H](CC(C)C)C(=O)NCC(N)=O)NC(=O)[C@H](CC(N)=O)NC(=O)[C@H](CCC(N)=O)NC1=O (H-[Abu(4-yl)]YIQNC[X1]LG-NH2; thioether 1-6)	> 10 nM	0.15 nM	> 10 nM	3 nM								> 66.6	> 66.6								

Now from value to compound, other results behind:

EC50 [1]	EC50 [2]	EC50 [3]	Ki [5]	Cp [11]	K [13]	remaining at 2 h, 50 ng/ml [17]	half-life [18]	half-life [20]	T1/2 [21]	K [22]	SMILES	Ratio EC50 [4]	Ratio EC50 [6]	Time [8]	Time [9]	Ratio [10]	Time [14]	Time [16]	Time [23]	Activity [24]	other results
2.2 nM	0.028 nM	0.5 nM	0.51 nM	118 ng/mL	0.1 min⁻¹	85 to 115%	2.84 min	2.86 min	6.38 min	1.05 ×10⁸ /M/min	CC[C@H](C)[C@@H]1NC(=O)[C@H](Cc2ccc(O)cc2)NC(=O)[C@@H](N)CSSC[C@@H](C(=O)N(CC(=O)N[C@@H](CC(C)C)C(=O)NCC(N)=O)Cc2ccc(F)cc2)NC(=O)[C@H](CC(N)=O)NC(=O)[C@H](CCC(N)=O)NC1=O (H-CYIQNC[N(4-F-Bzl)Gly]LG-NH2; disulfide 1-6)	17.5	75.3	297 s	149.5 s	0.79	155 s	381 s	413 s	inactive	concentration at 12 h [15, 28]: 0.38 ng/mL; Activity [25]: inactive; concentration at 0.5 h [19, 28]: 0.1 ng/mL
				334 ng/mL		85 to 115%	2.91 min	8.84 min			CC[C@H](C)[C@@H]1NC(=O)[C@H](Cc2ccc(O)cc2)NC(=O)[C@@H](N)CSSC[C@@H](C(=O)N2CCC[C@H]2C(=O)N[C@@H](CC(C)C)C(=O)NCC(N)=O)NC(=O)[C@H](CC(N)=O)NC(=O)[C@H](CCC(N)=O)NC1=O [OXYTOCIN]				171 s					inactive	Activity [25]: inactive; Activity [26]: inactive; Time [27]: 240 s
